Experiments:
Type in all cases: functional
MDA-MB-468 = test: Antiproliferative activity against human MDA-MB-468 cells assessed as cell growth inhibition at 10 uM incubated for 48 hrs by sulforhodamine B assay relative to control
Outline: (§1)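 NCI-60 single-dose screen at 10^-5 M. Cells grown in RPMI 1640 with 5% FBS and 2 mM L-glutamine, plated at 5,000–40,000 cells/well, and preincubated 24 h. Drug (DMSO stock) added and incubated 48 h at 37 °C, 5% CO2. Adherent cells fixed with cold TCA, stained with 0.4% SRB in 1% acetic acid, dye solubilized in 10 mM trizma base, A515 read. Percent growth taken against time-zero and untreated control.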

T47D = test: Antiproliferative activity against human T47D cells assessed as cell growth inhibition at 10 uM incubated for 48 hrs by sulforhodamine B assay relative to control; outline: as §1
BT-549 = test: Antiproliferative activity against human BT-549 cells assessed as cell growth inhibition at 10 uM incubated for 48 hrs by sulforhodamine B assay relative to control
Outline: (§2)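 Single-dose NCI-60 prescreen at 10^-5 M. Cells in RPMI 1640 with 5% FBS and 2 mM L-glutamine, seeded 5,000–40,000 cells/well with 24 h preincubation, then drug exposure for 48 h at 37 °C under 5% CO2. Growth read by SRB staining of TCA-fixed cells at 515 nm against time-zero and untreated controls. Negative growth values denote cell kill.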

DU-145 = test: Antiproliferative activity against human DU-145 cells assessed as cell growth inhibition at 10 uM incubated for 48 hrs by sulforhodamine B assay relative to control
Outline: (§3)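 NCI-60 one-dose prescreen at 10^-5 M. Cells grown in RPMI 1640 with 5% FBS and 2 mM glutamine, preincubated 24 h, then exposed 48 h at 37 °C. Adherent lines TCA-fixed, SRB-stained, A515 read. Growth percent relative to time-zero and control; negative values mean cell kill.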

TK-10 = test: Antiproliferative activity against human TK-10 cells assessed as cell growth inhibition at 10 uM incubated for 48 hrs by sulforhodamine B assay relative to control; outline: as §1
RXF 393 = test: Antiproliferative activity against human RXF 393 cells assessed as cell growth inhibition at 10 uM incubated for 48 hrs by sulforhodamine B assay relative to control; outline: as §1
OVCAR-8 = test: Antiproliferative activity against human OVCAR-8 cells assessed as cell growth inhibition at 10 uM incubated for 48 hrs by sulforhodamine B assay relative to control; outline: as §1
OVCAR-5 = test: Antiproliferative activity against human OVCAR-5 cells assessed as cell growth inhibition at 10 uM incubated for 48 hrs by sulforhodamine B assay relative to control; outline: as §1
OVCAR-4 = test: Antiproliferative activity against human OVCAR-4 cells assessed as cell growth inhibition at 10 uM incubated for 48 hrs by sulforhodamine B assay relative to control; outline: as §1
UACC-62 = test: Antiproliferative activity against human UACC-62 cells assessed as cell growth inhibition at 10 uM incubated for 48 hrs by sulforhodamine B assay relative to control; outline: as §1
SNB-75 = test: Antiproliferative activity against human SNB-75 cells assessed as cell growth inhibition at 10 uM incubated for 48 hrs by sulforhodamine B assay relative to control; outline: as §1
SNB-19 = test: Antiproliferative activity against human SNB-19 cells assessed as cell growth inhibition at 10 uM incubated for 48 hrs by sulforhodamine B assay relative to control; outline: as §1
KM12 = test: Antiproliferative activity against human KM12 cells assessed as cell growth inhibition at 10 uM incubated for 48 hrs by sulforhodamine B assay relative to control; outline: as §1
HT-29 = test: Antiproliferative activity against human HT-29 cells assessed as cell growth inhibition at 10 uM incubated for 48 hrs by sulforhodamine B assay relative to control; outline: as §1
HCT-15 = test: Antiproliferative activity against human HCT-15 cells assessed as cell growth inhibition at 10 uM incubated for 48 hrs by sulforhodamine B assay relative to control; outline: as §3
NCI-H322M = test: Antiproliferative activity against human NCI-H322M cells assessed as cell growth inhibition at 10 uM incubated for 48 hrs by sulforhodamine B assay relative to control; outline: as §1
NCI-H226 = test: Antiproliferative activity against human NCI-H226 cells assessed as cell growth inhibition at 10 uM incubated for 48 hrs by sulforhodamine B assay relative to control; outline: as §1
HOP-62 = test: Antiproliferative activity against human HOP-62 cells assessed as cell growth inhibition at 10 uM incubated for 48 hrs by sulforhodamine B assay relative to control; outline: as §3
A549 = test: Antiproliferative activity against human A549 cells assessed as cell growth inhibition at 10 uM incubated for 48 hrs by sulforhodamine B assay relative to control; outline: as §2
K562 = test: Antiproliferative activity against human K562 cells assessed as cell growth inhibition at 10 uM incubated for 48 hrs by sulforhodamine B assay relative to control; outline: as §1
HL-60 = test: Antiproliferative activity against human HL-60 cells assessed as cell growth inhibition at 10 uM incubated for 48 hrs by sulforhodamine B assay relative to control; outline: as §3
SK-OV-3 = test: Antiproliferative activity against human SK-OV-3 cells assessed as cell growth inhibition at 10 uM incubated for 48 hrs by sulforhodamine B assay relative to control; outline: as §1
NCI-H460 = test: Antiproliferative activity against human NCI-H460 cells assessed as cell growth inhibition at 10 uM incubated for 48 hrs by sulforhodamine B assay relative to control; outline: as §1
CAKI-1 = test: Antiproliferative activity against human CAKI-1 cells assessed as cell growth inhibition at 10 uM incubated for 48 hrs by sulforhodamine B assay relative to control; outline: as §2
SK-MEL-28 = test: Antiproliferative activity against human SK-MEL-28 cells assessed as cell growth inhibition at 10 uM incubated for 48 hrs by sulforhodamine B assay relative to control; outline: as §1
MDA-MB-435 = test: Antiproliferative activity against human MDA-MB-435 cells assessed as cell growth inhibition at 10 uM incubated for 48 hrs by sulforhodamine B assay relative to control; outline: as §1

Compound	inhibition at 10 µM (MDA-MB-468) [%]	inhibition at 10 µM (T47D) [%]	inhibition at 10 µM (BT-549) [%]	inhibition at 10 µM (DU-145) [%]	inhibition at 10 µM (TK-10) [%]	inhibition at 10 µM (RXF 393) [%]	inhibition at 10 µM (OVCAR-8) [%]	inhibition at 10 µM (OVCAR-5) [%]	inhibition at 10 µM (OVCAR-4) [%]	inhibition at 10 µM (UACC-62) [%]	inhibition at 10 µM (SNB-75) [%]	inhibition at 10 µM (SNB-19) [%]	inhibition at 10 µM (KM12) [%]	inhibition at 10 µM (HT-29) [%]	inhibition at 10 µM (HCT-15) [%]	inhibition at 10 µM (NCI-H322M) [%]	inhibition at 10 µM (NCI-H226) [%]	inhibition at 10 µM (HOP-62) [%]	inhibition at 10 µM (HL-60) [%]	inhibition at 10 µM (NCI-H460) [%]	also measured
Brc1cn2ccnc2c(-c2ccc3ncn(C4CCCCC4)c3c2)n1	44.4	49.7	5.16	6.2	5.55	5.58	4.92	6.64	9.15	19.8	21.2	8.09	67.7	5.21	13.1	18.1	22.5	21.7	18		inhibition at 10 µM (A549): 9.36%; inhibition at 10 µM (K562): 18%
COc1ccccc1-c1cn2ccnc2c(-c2ccc3ncn(C4CCCCC4)c3c2)n1	14.6	36.6				0.95	8.78	6.61	13.2	25.1	35	11.1	3.58	11.1	33.6		25.7		14.6	9.62	inhibition at 10 µM (SK-OV-3): 10.6%; inhibition at 10 µM (A549): 13.9%; inhibition at 10 µM (K562): 22.6%
O=Cc1ccc(-c2cn3ccnc3c(-c3ccc4ncn(Cc5ccccc5)c4c3)n2)cc1		98	33.8	24.3	0.75	25	44		16.9	37.1	21.4	14.4	3.69	17.5	49.1	11.2	0.53	23.8	16.5	37.8	inhibition at 10 µM (CAKI-1): 36.5%; inhibition at 10 µM (SK-OV-3): 5.11%; inhibition at 10 µM (SK-MEL-28): 7.54%; inhibition at 10 µM (MDA-MB-435): 13%
Fc1ccc(-c2cn3ccnc3c(-c3ccc4ncn(C5CCCCC5)c4c3)n2)cc1	19.5	33.3	20.3	1.17		24.4	9.54	10.3	5.73	31	21	14.2	3.49		7.59	0.01	23.3		2.03	6.12	inhibition at 10 µM (SK-MEL-28): 2.67%; inhibition at 10 µM (MDA-MB-435): 1.78%; inhibition at 10 µM (A549): 12.8%; inhibition at 10 µM (K562): 24.7%
O=Cc1ccc(-c2cn3ccnc3c(-c3ccc4ncn(C5CCCCC5)c4c3)n2)cc1		98	33.8	24.3	0.75	25	44		16.9	37.1	21.4	14.4	3.69	17.5	49.1	11.2	0.53	23.8	16.5	37.8	inhibition at 10 µM (CAKI-1): 36.5%; inhibition at 10 µM (SK-OV-3): 5.11%; inhibition at 10 µM (SK-MEL-28): 7.54%; inhibition at 10 µM (MDA-MB-435): 13%

From ChEMBL document CHEMBL5247578, “Effective synthesis of benzimidazoles-imidazo[1,2-a]pyrazine conjugates: A comparative study of mono-and bis-benzimidazoles for antitumor activity” (Eur J Med Chem, 2019)
